Source: ChEMBL document CHEMBL4017537, “Discovery of a Potent and Specific M. tuberculosis Leucyl-tRNA Synthetase Inhibitor: (S)-3-(Aminomethyl)-4-chloro-7-(2-hydroxyethoxy)benzo[c][1,2]oxaborol-1(3H)-ol (GSK656)” (J Med Chem, 2017)
Converted amounts (≈) assume the structure as drawn.

Experiments:
HepG2 = assay: Cytotoxicity against human HepG2 cells assessed as reduction in cell viability after 48 hrs by CellTiter-Glo assay; type: cell-based; settings: HepG2, 48 h
Summary of the method: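 HepG2 cells seeded at 10 000/well in EMEM with 5% FCS and 2 mM glutamine. After 24 h, ten 1:2 serial compound dilutions (0.5% DMSO final) added in duplicate for 48 h. Read-out by CellTiter-Glo luminescence per table footnote; the method text also describes resazurin fluorescence (ex 515/em 590 nm). Sigmoidal variable-slope fit.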

Leucine--tRNA ligase = molecular target: T1, Leucine--tRNA ligase (Mycobacterium tuberculosis (strain ATCC 25618 / H37Rv), UniProt P9WFV1); assay: Inhibition of Mycobacterium tuberculosis H37Rv N-terminal 6His-tagged LeuRS expressed in Escherichia coli BL21(DE3) assessed as L-[14C]leucine incorporation in to Escherichia coli tRNA after 20 mins by liquid scintillation counting analysis
T1 sequence (P9WFV1 whole entry): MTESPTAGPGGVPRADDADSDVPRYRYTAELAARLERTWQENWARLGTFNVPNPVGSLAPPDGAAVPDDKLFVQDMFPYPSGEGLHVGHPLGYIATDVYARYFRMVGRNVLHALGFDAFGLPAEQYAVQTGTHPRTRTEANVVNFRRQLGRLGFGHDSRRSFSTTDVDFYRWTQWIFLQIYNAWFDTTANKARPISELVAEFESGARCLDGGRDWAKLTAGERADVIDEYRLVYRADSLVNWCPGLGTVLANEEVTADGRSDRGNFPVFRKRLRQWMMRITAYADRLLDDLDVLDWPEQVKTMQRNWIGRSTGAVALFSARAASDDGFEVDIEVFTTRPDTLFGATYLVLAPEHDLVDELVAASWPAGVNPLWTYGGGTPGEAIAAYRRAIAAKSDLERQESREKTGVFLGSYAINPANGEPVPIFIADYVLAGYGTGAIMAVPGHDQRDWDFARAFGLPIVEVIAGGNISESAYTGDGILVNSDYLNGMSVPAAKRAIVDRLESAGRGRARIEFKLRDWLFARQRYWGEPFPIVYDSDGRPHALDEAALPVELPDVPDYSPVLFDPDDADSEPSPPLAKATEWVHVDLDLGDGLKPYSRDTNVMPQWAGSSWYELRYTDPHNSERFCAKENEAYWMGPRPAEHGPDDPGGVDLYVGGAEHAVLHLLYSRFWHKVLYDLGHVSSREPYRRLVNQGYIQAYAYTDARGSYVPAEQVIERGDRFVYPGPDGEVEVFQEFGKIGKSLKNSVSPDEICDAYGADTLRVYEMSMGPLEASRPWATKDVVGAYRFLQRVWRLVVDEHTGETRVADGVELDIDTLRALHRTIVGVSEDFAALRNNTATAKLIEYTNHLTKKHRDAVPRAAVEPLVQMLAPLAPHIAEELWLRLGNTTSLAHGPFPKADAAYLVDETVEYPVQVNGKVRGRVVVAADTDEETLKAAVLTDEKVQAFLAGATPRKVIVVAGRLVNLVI
Summary of the method: (§1)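 N-terminal His6-tagged LeuRS expressed in E. coli BL21(DE3), codon-optimized. 50 mM HEPES-KOH pH 8.0, 30 mM MgCl2, 30 mM KCl, 13 μM L-[14C]leucine, 15 μM tRNA (E. coli total; brewer's yeast for human cytoplasmic enzyme), 0.02% BSA, 1 mM DTT, 30 °C. Inhibitor preincubated 20 min, started with 4 mM ATP, TCA-quenched after 7 min, filtered, scintillation counted; four-parameter logistic IC50.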

[1] = molecular target: T2, Leucine--tRNA ligase, cytoplasmic (Homo sapiens, UniProt Q9P2J5); assay: Inhibition of cytoplasmic LeuRS in human HepG2 cells assessed as reduction in protein synthesis preincubated for 48 hrs followed by L-[14C]leucine addition measured after 3 hrs by liquid scintillation counting analysis; type: cell-based
Summary of the method: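 HepG2 cells in DMEM/10% FCS, 3000 cells/well, exposed to compound dilutions (0.5% DMSO final) for 48 h at 37 °C. Medium then replaced with fresh medium containing 0.5 μCi L-[14C]leucine and the same compound levels for 3 h. Cells trypsinised, precipitated in ice-cold 20% TCA, filtered, washed, scintillation counted; curve-fit EC50; mean of at least duplicates.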

[2] = molecular target: T2, Leucine--tRNA ligase, cytoplasmic; assay: Inhibition of human N-terminal 6His-tagged cytoplasmic LeuRS expressed in Escherichia coli BL21(DE3) assessed as […] after 20 mins by liquid scintillation counting analysis
[3] = molecular target: T3, Leucine--tRNA ligase, mitochondrial (Homo sapiens, UniProt Q15031); assay: Inhibition of human N-terminal 6His-tagged mitochondrial LeuRS expressed in Escherichia coli BL21(DE3) assessed as L-[14C]leucine incorporation in to Escherichia coli tRNA after 20 mins by liquid scintillation counting analysis; summary of the method: as §1
T3 sequence (Q15031 whole entry): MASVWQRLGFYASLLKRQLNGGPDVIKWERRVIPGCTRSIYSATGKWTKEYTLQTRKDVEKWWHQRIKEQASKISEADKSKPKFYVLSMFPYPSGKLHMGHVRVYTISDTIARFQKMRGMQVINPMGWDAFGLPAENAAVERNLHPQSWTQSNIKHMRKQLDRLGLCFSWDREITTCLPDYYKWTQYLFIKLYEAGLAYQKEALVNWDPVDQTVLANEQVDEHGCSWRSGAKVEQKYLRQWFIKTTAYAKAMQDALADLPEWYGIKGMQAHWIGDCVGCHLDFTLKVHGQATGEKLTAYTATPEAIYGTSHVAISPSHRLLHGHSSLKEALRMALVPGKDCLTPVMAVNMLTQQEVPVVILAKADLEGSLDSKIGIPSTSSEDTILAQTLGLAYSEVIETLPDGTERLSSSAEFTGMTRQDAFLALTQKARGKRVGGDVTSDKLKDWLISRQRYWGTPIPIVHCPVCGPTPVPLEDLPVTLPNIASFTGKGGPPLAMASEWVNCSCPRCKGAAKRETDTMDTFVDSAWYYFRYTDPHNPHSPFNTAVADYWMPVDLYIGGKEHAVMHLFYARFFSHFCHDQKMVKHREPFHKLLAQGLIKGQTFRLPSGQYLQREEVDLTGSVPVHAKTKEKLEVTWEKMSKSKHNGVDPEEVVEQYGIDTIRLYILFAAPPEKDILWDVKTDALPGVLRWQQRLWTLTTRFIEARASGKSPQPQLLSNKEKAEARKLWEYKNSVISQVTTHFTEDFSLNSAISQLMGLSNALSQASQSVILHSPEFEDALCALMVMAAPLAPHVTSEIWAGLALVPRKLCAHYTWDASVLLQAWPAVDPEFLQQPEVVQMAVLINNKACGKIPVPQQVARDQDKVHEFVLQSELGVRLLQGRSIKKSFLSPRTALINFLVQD

[4] = system: Mycobacterium tuberculosis; assay: Antimicrobial activity against Mycobacterium tuberculosis H37Rv; type: functional
cytoplasmic LeuRS = assay: Selectivity index, ratio of EC50 for inhibition of cytoplasmic LeuRS in HepG2 cells assessed as reduction in protein synthesis to MIC for Mycobacterium tuberculosis H37Rv; type: toxicity, cell-based; settings: human, read-out: Selectivity Index
Summary of the method: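 Ratio of HepG2 protein-synthesis EC50 to MIC against M. tuberculosis H37Rv.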

T2 sequence (Q9P2J5 whole entry): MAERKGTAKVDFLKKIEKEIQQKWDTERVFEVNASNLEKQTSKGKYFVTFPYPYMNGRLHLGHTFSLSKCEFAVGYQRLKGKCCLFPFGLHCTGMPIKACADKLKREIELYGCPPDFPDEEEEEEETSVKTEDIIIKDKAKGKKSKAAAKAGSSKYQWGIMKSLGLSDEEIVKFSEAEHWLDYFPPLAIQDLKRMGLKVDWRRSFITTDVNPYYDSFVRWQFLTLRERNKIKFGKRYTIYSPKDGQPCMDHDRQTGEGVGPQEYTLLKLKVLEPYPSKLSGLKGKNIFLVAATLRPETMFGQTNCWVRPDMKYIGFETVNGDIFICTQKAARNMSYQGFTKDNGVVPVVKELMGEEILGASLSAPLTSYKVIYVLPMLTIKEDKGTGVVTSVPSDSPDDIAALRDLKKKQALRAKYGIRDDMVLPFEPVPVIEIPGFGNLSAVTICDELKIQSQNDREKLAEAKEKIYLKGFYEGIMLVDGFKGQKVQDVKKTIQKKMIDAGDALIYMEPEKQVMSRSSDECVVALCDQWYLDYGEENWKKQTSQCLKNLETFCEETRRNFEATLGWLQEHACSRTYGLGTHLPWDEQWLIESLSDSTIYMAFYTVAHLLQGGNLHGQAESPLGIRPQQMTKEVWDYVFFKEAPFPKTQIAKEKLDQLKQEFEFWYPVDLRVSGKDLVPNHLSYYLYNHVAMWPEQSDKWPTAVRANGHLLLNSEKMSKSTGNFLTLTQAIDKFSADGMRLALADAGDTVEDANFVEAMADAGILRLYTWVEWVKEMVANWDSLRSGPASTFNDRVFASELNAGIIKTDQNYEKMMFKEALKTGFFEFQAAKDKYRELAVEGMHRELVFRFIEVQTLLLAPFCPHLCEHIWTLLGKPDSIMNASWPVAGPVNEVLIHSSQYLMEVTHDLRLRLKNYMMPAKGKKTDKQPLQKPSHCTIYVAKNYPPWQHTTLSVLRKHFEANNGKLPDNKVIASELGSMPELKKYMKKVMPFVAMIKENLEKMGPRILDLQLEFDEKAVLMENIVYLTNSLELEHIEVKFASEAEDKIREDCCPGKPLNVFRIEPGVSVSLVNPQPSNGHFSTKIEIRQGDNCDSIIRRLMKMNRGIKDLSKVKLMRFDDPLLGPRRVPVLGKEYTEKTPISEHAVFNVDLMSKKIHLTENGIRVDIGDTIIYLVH

| Compound | EC50 (HepG2) [nM] | IC50 (Leucine--tRNA ligase) [nM] | EC50 [1] [nM] | IC50 [2] [nM] | IC50 [3] [nM] | MIC [4] [µM] | selectivity ratio (cytoplasmic LeuRS) |
| --- | --- | --- | --- | --- | --- | --- | --- |
| NC[C@H]1OB(O)c2c(OCCO)ccc(Br)c21 | 292000 | 120 | 116000 | 118000 | > 300000 | 0.08 (≈ 0.0242 µg/mL) | 1450 |
| NCC1OB(O)c2c3c(cc(Br)c21)OCO3 (racemic) | – | 610 | – | – | – | > 5 | – |
| NCC1OB(O)c2c3c(cc(Cl)c21)OCCO3 (racemic) | – | 130 | – | – | – | 0.31 (≈ 0.0792 µg/mL) | – |
| NCC1OB(O)c2c(OCc3ccccc3)ccc(Br)c21 (racemic) | – | 440 | – | – | – | 5 (≈ 1.74 µg/mL) | – |
| NCC1OB(O)c2cc(OCCO)cc(Br)c21 (racemic) | – | 890 | – | – | – | > 5 | – |
| NC[C@@H]1OB(O)c2c(OCCO)ccc(Cl)c21 | – | 10000 | – | – | – | 5 (≈ 1.29 µg/mL) | – |
| NCC1OB(O)c2c(OCCF)ccc(Br)c21 (racemic) | – | 260 | – | – | – | 0.2 (≈ 0.0608 µg/mL) | – |
| NCC1OB(O)c2c(OCC(F)F)ccc(Cl)c21 (racemic) | – | 290 | – | – | – | 0.3 (≈ 0.0832 µg/mL) | – |
| CCCCOc1ccc(Cl)c2c1B(O)O[C@@H]2CN | – | 270 | – | – | – | 0.6 (≈ 0.162 µg/mL) | – |
| NCC1OB(O)c2cc(OCCO)cc(Cl)c21 (racemic) | – | 1110 | – | – | – | > 5 | – |
| NCC1OB(O)c2cc(OCCCO)cc(Cl)c21 (racemic) | – | 440 | – | – | – | > 5 | – |
| NCC1OB(O)c2c(OCCF)ccc(Cl)c21 (racemic) | – | 76 | – | – | – | 0.2 (≈ 0.0519 µg/mL) | – |
| NC[C@H]1OB(O)c2c(OCCCO)ccc(Br)c21 | – | 160 | – | – | – | 0.3 (≈ 0.0948 µg/mL) | – |
| CCOc1ccc(Cl)c2c1B(O)O[C@@H]2CN | 65800 | 56 | 19600 | – | > 300000 | 0.1 (≈ 0.0241 µg/mL) | 196 |
| CCCOc1cc(Cl)c2c(c1)B(O)OC2CN (racemic) | – | 250 | – | – | – | 1.3 (≈ 0.332 µg/mL) | – |
| NCC1OB(O)c2c(OCC(F)F)ccc(Br)c21 (racemic) | – | 240 | – | – | – | 0.31 (≈ 0.0998 µg/mL) | – |
| NCC1OB(O)c2c(OCCO)ccc(Cl)c21 (racemic) | – | 240 | – | – | – | 0.63 (≈ 0.162 µg/mL) | – |
| NCC1OB(O)c2c(OCc3ccccc3)ccc(Cl)c21 (racemic) | – | 320 | – | – | – | 5 (≈ 1.52 µg/mL) | – |
| CCCOc1cc(Br)c2c(c1)B(O)OC2CN (racemic) | – | 370 | – | – | – | 0.6 (≈ 0.18 µg/mL) | – |
| NCC1OB(O)c2c3c(cc(Cl)c21)OCO3 (racemic) | – | 250 | – | – | – | > 5 | – |
